For data set [1], the system named is Saccharomyces cerevisiae. Put plainly: Antifungal activity against wild type Saccharomyces cerevisiae ATCC 9763 in YNPG-proline medium after 24 hrs by microdilution method. The class given is functional. As to conditions: ATCC 9763, 24 h. For orientation: Broth dilution looks for growth in wells or tubes with falling amounts of substance.
The test system of data set [2] is Saccharomyces cerevisiae. Put plainly: Antifungal activity against Saccharomyces cerevisiae ADMDR1 expressing Candida albicans MDR1 efflux pump in YNPG-proline medium after 24 hrs by microdilution method. As to conditions: ADMDR1, 24 h. The class given is functional.
For data set [3], the system named is Saccharomyces cerevisiae. Put plainly: Antifungal activity against Saccharomyces cerevisiae AD12345678 in YNPG-proline medium after 24 hrs by microdilution method. The class given is functional. The settings on record: AD12345678, 24 h.
The test system of data set [4] is Saccharomyces cerevisiae. Put plainly: Antifungal activity against Saccharomyces cerevisiae ADCDR2 expressing Candida albicans CDR2 efflux pump in YNPG-proline medium after 24 hrs by microdilution method. As to conditions: ADCDR2, 24 h. The class given is functional.
For data set [5], the system named is Saccharomyces cerevisiae. Put plainly: Antifungal activity against Saccharomyces cerevisiae ADCDR1 expressing Candida albicans CDR1 efflux pump in YNPG-proline medium after 24 hrs by microdilution method. The class given is functional. The settings on record: ADCDR1, 24 h.
For data set [6], the system named is Candida albicans. Put plainly: Antifungal activity against fluconazole sensitive Candida albicans isolate B3 in RPMI-1640 buffered medium after 24 hrs by microdilution method. The class given is functional. The settings on record: Candida albicans, isolate B3, 24 h; read-out: MIC. The procedure, abridged:
(§1)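 C. albicans cells were grown in 2% glucose, 1% yeast extract, 1% Bacto peptone medium before testing. […] CARE-2 fingerprinting confirmed that each pair is a single strain.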

Data set [7] relates to Candida albicans. Put plainly: Antifungal activity against fluconazole sensitive Candida albicans isolate Gu4 in RPMI-1640 buffered medium after 24 hrs by microdilution method. The class given is functional. The settings on record: Candida albicans, isolate Gu4, 24 h; read-out: MIC. Summed up:
as §1

Data set [8] has as its system Candida albicans. In words: Antifungal activity against fluconazole resistant Candida albicans isolate Gu5 overexpressing CDR1 and CDR2 in RPMI-1640 buffered medium after 24 hrs by microdilution method. The class given is functional. As to conditions: isolate Gu5, 24 h. Summed up: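 C. albicans cells were grown in 2% glucose, 1% yeast extract, 1% Bacto peptone medium before testing. CARE-2 fingerprinting confirmed that each pair is a single strain.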

For data set [9], the system named is Candida albicans. Put plainly: Antifungal activity against fluconazole resistant Candida albicans isolate B4 overexpressing MDR1 in RPMI-1640 buffered medium after 24 hrs by microdilution method. The class given is functional. As to conditions: Candida albicans, isolate B4, 24 h; read-out: MIC. The procedure, abridged:
as §1

For data set [10], the system named is Candida albicans. In words: Antifungal activity against wild type Candida albicans 10261 in RPMI-1640 buffered medium after 24 hrs by microdilution method. The settings on record: Candida albicans, 10261, 24 h; read-out: MIC. The class given is functional. Summed up:
as §1

In data set [11] the test system is Candida albicans. In words: Prodrug stability in fluconazole sensitive Candida albicans isolate B3 assessed as compound cleavage rate measured per mg of protein. The settings on record: in vivo. The class given is ADME, organism-based.
In data set [12] the test system is Saccharomyces cerevisiae. In words: Drug uptake in Saccharomyces cerevisiae AD12345678 at 200 uM pretreated for 10 mins measured after 60 mins by fluorescamine staining. The class given is ADME, organism-based. As to conditions: in vivo, 1 h.
The subject of data set [13] is Saccharomyces cerevisiae. In words: Drug uptake in Saccharomyces cerevisiae ADCDR2 expressing Candida albicans CDR2 efflux pump at 200 uM pretreated for 10 mins measured after 60 mins by fluorescamine staining. The class given is ADME, organism-based. As to conditions: in vivo, 1 h.
Data set [14] has as its system Saccharomyces cerevisiae. Put plainly: Prodrug stability in Saccharomyces cerevisiae AD12345678 assessed as compound cleavage rate measured per mg of protein. The class given is ADME, organism-based. The settings on record: in vivo.
Data set [15] relates to Candida albicans. In words: Prodrug stability in wild type Candida albicans 10261 assessed as compound cleavage rate measured per mg of protein. The class given is ADME, organism-based. As to conditions: in vivo.
Data set [16] has as its system Saccharomyces cerevisiae. Put plainly: Drug uptake in Saccharomyces cerevisiae ADCDR1 expressing Candida albicans CDR1 efflux pump at 200 uM pretreated for 10 mins measured after 60 mins by fluorescamine staining. The class given is ADME, organism-based. The settings on record: in vivo, 1 h.
The test system of data set [17] is Saccharomyces cerevisiae. Put plainly: Prodrug stability in Saccharomyces cerevisiae ADCDR1 expressing Candida albicans CDR1 efflux pump assessed as compound cleavage rate measured per mg of protein. The class given is ADME, organism-based. As to conditions: in vivo.
The subject of data set [18] is Saccharomyces cerevisiae. In words: Drug uptake in Saccharomyces cerevisiae ADMDR1 expressing Candida albicans MDR1 efflux pump at 200 uM pretreated for 10 mins measured after 60 mins by fluorescamine staining. The class given is ADME, organism-based. As to conditions: in vivo, 1 h.
The subject of data set [19] is Candida albicans. Put plainly: Prodrug stability in fluconazole sensitive Candida albicans isolate Gu4 assessed as compound cleavage rate measured per mg of protein. The settings on record: in vivo. The class given is ADME, organism-based. Summed up:
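Oligopeptides were incubated with cell extracts of the yeast cells, and their hydrolytic enzymes cleaved them. The amino acids released were quantified by the Cd-ninhydrin method.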

The subject of data set [20] is Saccharomyces cerevisiae. Put plainly: Prodrug stability in Saccharomyces cerevisiae ADMDR1 expressing Candida albicans MDR1 efflux pump assessed as compound cleavage rate measured per mg of protein. The class given is ADME, organism-based. The settings on record: in vivo.
Data set [21] deals with Saccharomyces cerevisiae. Put plainly: Prodrug stability in wild type Saccharomyces cerevisiae ATCC 9763 assessed as compound cleavage rate measured per mg of protein. The class given is ADME, organism-based. As to conditions: in vivo.
Data set [22] deals with Saccharomyces cerevisiae. In words: Prodrug stability in Saccharomyces cerevisiae ADCDR2 expressing Candida albicans CDR2 efflux pump assessed as compound cleavage rate measured per mg of protein. The class given is ADME, organism-based. The settings on record: in vivo.

The structures appear in SMILES notation. Values after ≈ are worked out from the molar mass of the structure shown. Residues, ends and D or L forms follow the SMILES beside them. *: point of attachment. Ethyl(2-NH2) = NCC*

Turning to `CC(C)C[C@H](NC(=O)[C@@H](N)COCCN)C(=O)NCC(=O)O`, the MIC (in general, the smallest concentration in the dilution series that meets the test's criterion for growth inhibition) was determined as 8 mg/L (≈ 25.1 µM) in [1]; 4 mg/L (≈ 12.6 µM) in [2]; 4 mg/L (≈ 12.6 µM) in [3]; 1 mg/L (≈ 3.14 µM) in data set [4]; 1 mg/L (≈ 3.14 µM) in data set [5]; 64 mg/L (≈ 201 µM) in data set [6]. Also, the MIC in data set [7] was determined as 256 mg/L (≈ 804 µM); in data set [8], 16 mg/L (≈ 50.3 µM); in data set [9] it was 32 mg/L (≈ 101 µM); in data set [10], 128 mg/L (≈ 402 µM).
`CCC[C@H](N)C(=O)N[C@@H](CNC(=O)/C=C/C(=O)OC)C(=O)O`: the Stability in [11] is 20 nmol/min; in data set [14], 14 nmol/min; in data set [15], 20 nmol/min; in [17] it was 14 nmol/min; in data set [19], 20 nmol/min; in data set [20] it was 14 nmol/min. The Stability in [21] and in data set [22] was 14 nmol/min in each case. In addition, the Drug uptake came to 0.96 nmol/min/mg in data set [12], 1.56 nmol/min/mg in [13], 1.86 nmol/min/mg in data set [16] and 1.02 nmol/min/mg in [18]. Besides, the minimal inhibitory concentration (MIC) in [1] was determined as 4 mg/L (≈ 12.7 µM); in [2], 4 mg/L (≈ 12.7 µM); in data set [3] it was 4 mg/L (≈ 12.7 µM); in data set [4] it was 1 mg/L (≈ 3.17 µM); in data set [5], 0.5 mg/L (≈ 1.59 µM); in data set [6], 4 mg/L (≈ 12.7 µM). Besides, the MIC in data set [7] amounted to 2 mg/L (≈ 6.34 µM); in [8] it was 0.125 mg/L (≈ 0.396 µM); in [9], 4 mg/L (≈ 12.7 µM); in data set [10], 2 mg/L (≈ 6.34 µM).
For the molecule `CCC[C@H](NC(=O)[C@@H](N)CCCCN)C(=O)N[C@@H](CNC(=O)/C=C/C(=O)OC)C(=O)O` [listing 1 of 2 here], the Stability in [11] is given as 20 nmol/min; in data set [14], 14 nmol/min; in data set [15], 20 nmol/min; in [17] it was 14 nmol/min; in [19], 20 nmol/min; in [20] it was 14 nmol/min. The Stability in [21] and in data set [22] was 14 nmol/min each time. Further, the Drug uptake worked out at 0.79 nmol/min/mg in [12], 1.18 nmol/min/mg in [13], 1.61 nmol/min/mg in data set [16] and 0.81 nmol/min/mg in data set [18].
In the case of `CCC[C@H](NC(=O)[C@@H](N)CCCCN)C(=O)N[C@@H](CNC(=O)/C=C/C(=O)OC)C(=O)O` [listing 2 of 2 here], the MIC amounted to 32 mg/L (≈ 72.2 µM) in [1]; 32 mg/L (≈ 72.2 µM) in [2]; 32 mg/L (≈ 72.2 µM) in data set [3]; 8 mg/L (≈ 18 µM) in [4]; 4 mg/L (≈ 9.02 µM) in data set [5]; 8 mg/L (≈ 18 µM) in data set [6]. Also, the MIC in data set [7] is 4 mg/L (≈ 9.02 µM); in data set [8], 1 mg/L (≈ 2.25 µM); in data set [9], 8 mg/L (≈ 18 µM); in data set [10], 8 mg/L (≈ 18 µM).
As for `C[C@H](N)C(=O)N[C@@H](C)C(=O)N[C@@H](C)C(=O)O`, the Drug uptake in data set [12] amounted to 3.15 nmol/min/mg; in [13], 4.74 nmol/min/mg; in data set [16] it was 5.3 nmol/min/mg; in data set [18], 2.91 nmol/min/mg.
On to `CC(C)C[C@H](NC(=O)[C@H](CC(C)C)NC(=O)[C@@H](N)COCCN)C(=O)NCC(=O)O` (H-S(Ethyl(2-NH2))LLG-OH), for which the Stability was 20 nmol/min in [11]; 14 nmol/min in data set [14]; 20 nmol/min in [15]; 14 nmol/min in [17]; 20 nmol/min in data set [19]; 14 nmol/min in data set [20]. In addition, the Stability in data set [21] and in data set [22] was 14 nmol/min each time. In addition, the Drug uptake in data set [12] was found to be 0.51 nmol/min/mg; in data set [13], 0.96 nmol/min/mg; in data set [16], 0.83 nmol/min/mg; in data set [18], 0.65 nmol/min/mg.
